Compounds with a hit are over-represented: about 1.4% of the library has one in this group of screens.
FN deposit inh: inhibitors of fibronectin matrix deposition, primary screen, AH1F cells, Alexa488-fibronectin fluorescence, plate reader; AH1F fibroblasts, overnight; 350,000 tested, 0.086% active; inhibition, % at 12.6 µM; AID 743247, 2014;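 active = mean inhibition across replicates of 30% or more, regardless of how many single replicates reach that level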;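 note: positive control wells lacked labelled fibronectin entirely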
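Material: AH1F fibroblast monolayer depositing Alexa488-labelled fibronectin into matrix / Amount: 10000 AH1F cells per well / Signal: fluorescence 485/525 nm / Medium: DMEM, 2% serum / Compound: single dose, pinned / Incubation: 1 h cell adhesion before compound, then overnight fibronectin incubation / Reagent: Alexa488-FN, 24 nM final / Read-out: inhibition of fibronectin deposition signal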
Env fusion inh: inhibitors of HIV-1 Env-driven cell-cell fusion, primary screen, HeLa-JRFL effector, CEM21 target cells, luciferase; inhibition, % at 12.3 µM; 360,000 tested, 1.1% active;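 active = mean replicate inhibition score of at least 50 and every replicate individually at or above 50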;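 note: 0% = plate neutral controls and 100% = maraviroc near 300 nM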
PDI inh: inhibitors of human PDI, primary screen, biochemical, turbidity, single point, plate reader; Protein disulfide-isomerase (Homo sapiens), P07237; PDI insulin aggregation turbidity, A650, 90 min; inhibition, % at 10 µM; 350,000 tested, 0.052% active; AID 588391, 2011;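 active = mean inhibition across replicates of 30% or more, whatever share of single replicates reach that level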
Target sequence (P07237 whole entry, looked up): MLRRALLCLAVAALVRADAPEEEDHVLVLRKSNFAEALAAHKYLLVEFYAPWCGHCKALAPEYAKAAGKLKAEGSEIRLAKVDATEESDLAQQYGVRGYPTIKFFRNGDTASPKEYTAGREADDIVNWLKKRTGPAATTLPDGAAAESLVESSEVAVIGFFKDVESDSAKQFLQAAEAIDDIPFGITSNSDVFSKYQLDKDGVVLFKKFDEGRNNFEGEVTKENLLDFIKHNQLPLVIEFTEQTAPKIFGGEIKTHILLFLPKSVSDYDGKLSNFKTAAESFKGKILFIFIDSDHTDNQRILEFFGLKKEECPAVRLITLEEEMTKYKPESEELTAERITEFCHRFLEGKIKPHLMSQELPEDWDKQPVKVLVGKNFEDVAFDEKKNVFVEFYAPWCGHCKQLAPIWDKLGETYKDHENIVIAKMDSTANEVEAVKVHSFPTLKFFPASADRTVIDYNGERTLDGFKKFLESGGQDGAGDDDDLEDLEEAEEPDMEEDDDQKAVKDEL
ERp5 inh: inhibitors of ERp5-driven insulin aggregation, primary screen, biochemical, turbidity, absorbance 650 nm, single point | Protein disulfide-isomerase A6 (Homo sapiens), Q15084 | 90 min | inhibition, % at 9.99 µM | 350,000 tested, 0.05% active;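 active = mean replicate inhibition above about 25%, with every replicate also reaching it, limit read from the data, passing the limit was not always enough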
INS-1E GSIS act: GLuc luminescence reporter in INS-1E cells, primary screen for activators of glucose-dependent secretion of insulin. INS-1E GLuc reporter insulin secretion, 2-3 h. activation, % at 16.6 µM. 370,000 tested, 0.61% active;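 active = lowest replicate activation of at least 40%, so every replicate reaches that level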;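 note: 0% = median of neutral control wells and 100% = median of IBMX positive control wells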
The depositor's hits bear a star; ? = inconclusive; · = not tested or not shown; [ ] = dose if it differs, or a comment.

SMILES | FN deposit inh | Env fusion inh | PDI inh | ERp5 inh | INS-1E GSIS act
COCc1c(C(=O)OC)nnn1-c1ccccc1 | 8 | -13 | 11 | · | ·
C[C@H](CO)N1C[C@H](C)[C@H](CN(C)Cc2ccccc2)Oc2c(NS(=O)(=O)c3ccccc3)cccc2C1=O | · | · | · | 1 | 5
CCNc1nc(NCC)nc(NC(N)=S)n1 | -2 | -56 | -1 | -1 | -10
Cn1c(=O)c2c(nc(Br)n2Cc2ccccc2Cl)n(C)c1=O | · | · | 8 | · | 8
O=C(C[C@@H]1C[C@@H]2c3cc(NC(=O)NC4CCCCC4)ccc3O[C@@H]2[C@H](CO)O1)NC1CCCC1 | -10 | · | · | · | -2
CC(=O)c1c(C)oc2ccc(NS(=O)(=O)c3ccc(O)c(C(=O)O)c3)cc12 | · | · | -1 | · | ·
CCOc1ncccc1C(=O)Nc1ccccc1F | 5 | -11 | 13 | 1 | 77*
COc1ccc(C2N(S(=O)(=O)c3ccc(C)cc3)CCN2S(=O)(=O)c2ccc(C)cc2)cc1 | 3 | 105* | 5 | -1 | 2
COc1ccc(C(=O)N2CCc3cc(OC)c(OC)cc3C2c2ccc(OC)c(OC)c2)cc1OC (stereo not given) | 3 | 2 | 0 | 0 | 48*
COC1=C(C)C(=O)C2=C(C1=O)C1C3CC4=C(C(=O)C(OC)=C(C)C4=O)C(CNC(=O)C(C)=O)N3C(C#N)C(C2)N1C (stereo not given) | -4 | 64* | -4 | 10 | ·
COC(=O)[C@]12CCCCC=C1N(CCC1=CCCCC1)C(=O)[C@H](CC(=O)NCc1ccc(OC)c(OC)c1)C2 | 6 | 80* | · | -6 | -15
COc1cc2c3nnc(-c4ccccc4)c-3cn(Cc3ccccc3F)c2cc1OC | -10 | -32 | · | · | 98*
CCOC(=O)[C@]12CCCC=C1N(Cc1ccccc1)C(=O)[C@H](CC(=O)NCc1ccc(OC)c(OC)c1)C2 | 5 | 0 | · | 0 | -10
Cc1cccc(C)c1NC(=O)Nc1nc(C(N)c2ccccc2Cl)cs1 (stereo not given) | -3 | -30 | -2 | 2 | 12
COc1ccc(S(=O)(=O)N2CCOCC2)cc1NC(=O)CCCOc1ccc(Cl)cc1C | -4 | 36 | -8 | 6 | -4
C=CCOc1ccc2c(c1)CCC1C2CCC2(C)C(O)C(O)CC12 (stereo not given) | 8 | · | -3 | -5 | 47*
CCOc1ccc(CCNC(=O)COC(=O)COc2cc(C)cc(C)c2)cc1OCC | 5 | -14 | -9 | 12 | 45*
CO[C@@H]1CN(C)C(=O)c2ccc(NS(=O)(=O)c3cccc(C)c3)cc2OC[C@@H](C)NC[C@@H]1C | -9 | · | · | · | -2
C[C@@H]1CCCCO[C@@H](CN(C)S(=O)(=O)c2ccc(F)cc2)[C@H](C)CN([C@H](C)CO)C(=O)c2cc(NC(=O)Nc3ccc(C(F)(F)F)cc3)ccc2O1 | -12 | 68*[16.7 µM] | · | -3 | 28
COc1ccc(-c2nc(CS(=O)CC(=O)NC(C)CCc3ccccc3)c(C)o2)cc1OC (stereo not given) | -12 | -5 | 8 | -3 | 49*
COc1cc(/C=N/NC(=O)CNC(=O)c2cccs2)ccc1O | 4 | 13 | -12 | 7 | 46*
O=C1/C(=C/c2ccncc2)CCC/C1=C\c1ccncc1 | 1 | 89* | 8 | -4 | -24
C[C@@H]1CN([C@H](C)CO)C(=O)c2cc(NC(=O)NC3CCCCC3)ccc2O[C@@H](C)CCCCO[C@H]1CN(C)Cc1ccc(C(F)(F)F)cc1 | · | ? | · | 3 | 13
O=C(Cc1ccccc1)NCC(=O)N/N=C/c1ccc(C(=O)O)cc1 | · | 3 | 1 | 18 | -6
CCOc1cc(/C=N/NC(=O)C(C)Sc2ccccn2)ccc1O (stereo not given) | -7 | 4 | -4 | · | 70*
SMILES | FN deposit inh | Env fusion inh | PDI inh | ERp5 inh | INS-1E GSIS act
Cc1cc2cc(CN(Cc3ccc4c(c3)OCO4)C(=O)c3cnccn3)c3nnnn3c2cc1C | -11 | -65 | 3 | · | ·
COc1ccccc1CN1[C@@H]2c3ccc(C4=CCCCC4)c(=O)n3C[C@H]1[C@H](CO)[C@H]2C(=O)N(C)C | · | · | · | -2 | -13
COc1cc(C=C2C(=O)C=CC2=O)ccc1O | 29 | -190 | · | -2 | 52*
CC(=O)Nc1ccc2c(c1)C(=O)N(C)[C@@H]1CC[C@@H](CC(=O)NCC3CC3)O[C@@H]1CO2 | 6 | 5[16.7 µM] | · | 8 | 6
COc1ccc(CNC(=O)CCCn2c(=O)c3cccn3c3cccnc32)cc1 | -12 | -31 | 7 | 1 | 14
CCC(=O)Nc1nnc(Sc2ccc(N(C)C)cc2)s1 | · | · | -1 | · | 50*
CCOC(=O)c1cnc(-c2ccccc2)nc1Oc1ccc(OC)cc1 | 5 | -1 | -3 | 2 | 18
COc1ccc(NC(=O)N2C[C@H]3[C@@H](c4ccccc42)[C@H](CO)N3C(=O)C2CC2)cc1 | · | · | · | 0 | -3
O=C(CCCOc1ccc(Cl)cc1Cl)Nc1cc(S(=O)(=O)N2CCOCC2)ccc1N1CCOCC1 | 9 | 79* | 4 | 4 | -35
CO[C@H]1CC[C@H]2CCN(C)C(=O)CCCN(C)C(=O)c3cc(C#N)ccc3OC[C@H]1O2 | -4 | 15[16.7 µM] | · | 0 | 1
O=C(O)C1CCN(C(=O)CSc2nc3cc(Cl)ccc3c(=O)n2Cc2ccccc2)CC1 | 5 | 8 | -2 | 5 | -26
C[C@@H]1CN([C@@H](C)CO)C(=O)Cc2cc(NC(=O)Nc3ccc(C(F)(F)F)cc3)ccc2O[C@@H]1CN(C)Cc1ccc(C(F)(F)F)cc1 | · | -3[16.7 µM] | · | 3 | 3
COc1ccc(C2C(C(N)=O)=C(C)Nc3nc(-c4cccc(Cl)c4)nn32)cc1OC (stereo not given) | 28 | 58* | -9 | · | ·
O=C(NCCc1ccccc1)N1c2ccccc2Sc2ccccc21 | -13 | 60* | 7 | · | ·
O=C(Cc1ccc(F)cc1)Nc1cccc(S(=O)(=O)N2CCCC2)c1 | -7 | 63* | 0 | 9 | -15
COc1cccc(CN2[C@H](CO)[C@@H](c3ccccc3)C23CN(C(=O)C2CCCC2)C3)c1 | -2 | · | · | 7 | -16
O=C(O)c1ccccc1CN1C[C@H]2O[C@H](CNS(=O)(=O)c3ccc(Cl)cc3)CC[C@H]21 | · | -23[16.7 µM] | · | -7 | ·
COc1ccc(S(=O)(=O)Nc2ccc3c(c2)CC(=O)N([C@@H](C)CO)C[C@H](C)[C@H](CN(C)S(=O)(=O)c2ccc(C)cc2)O3)cc1 | · | 96*[16.7 µM] | · | 5 | -13
O=C(COc1ccc(Cl)cc1Cl)NCCCN1CCOCC1 | 0 | -12 | -3 | 0 | 21
C[C@@H]1CCCCO[C@H](CN(C)C(=O)Cc2ccccc2)[C@@H](C)CN([C@@H](C)CO)C(=O)c2cc(NC(=O)NC3CCCCC3)ccc2O1 | · | -32[16.7 µM] | · | · | -16
COc1ccc(CC(=O)OCC(=O)c2ccc(OC)c(OC)c2)cc1 | -6 | -3 | -4 | 4 | 41*
CCOC(=O)/C=C1/SCC(=O)N1CC(=O)NC12CC3CC(CC(C3)C1)C2 | 1 | 57* | -4 | 6 | -34

Assay outcomes (PubChem BioAssay)
